What was measured:
[1] = target: Fibroblast growth factor receptor 1 (Homo sapiens, UniProt P11362); experiment: Inhibition of His-tagged cytoplasmic recombinant human FGFR1 (308 to 731 residues) expressed in baculovirus expression system using Tyr 4 peptide as substrate incubated for 1 hr by FRET-based Z'-Lyte assay
[2] = target: Fibroblast growth factor receptor 3 (Homo sapiens, UniProt P22607); experiment: Inhibition of His-tagged cytoplasmic recombinant human FGFR3 (399 to 806 residues) expressed in baculovirus expression system using Tyr 4 peptide as substrate incubated for 1 hr by FRET-based Z'-Lyte assay
Sequence of Fibroblast growth factor receptor 3 (P22607 whole entry, the tested form may be a part): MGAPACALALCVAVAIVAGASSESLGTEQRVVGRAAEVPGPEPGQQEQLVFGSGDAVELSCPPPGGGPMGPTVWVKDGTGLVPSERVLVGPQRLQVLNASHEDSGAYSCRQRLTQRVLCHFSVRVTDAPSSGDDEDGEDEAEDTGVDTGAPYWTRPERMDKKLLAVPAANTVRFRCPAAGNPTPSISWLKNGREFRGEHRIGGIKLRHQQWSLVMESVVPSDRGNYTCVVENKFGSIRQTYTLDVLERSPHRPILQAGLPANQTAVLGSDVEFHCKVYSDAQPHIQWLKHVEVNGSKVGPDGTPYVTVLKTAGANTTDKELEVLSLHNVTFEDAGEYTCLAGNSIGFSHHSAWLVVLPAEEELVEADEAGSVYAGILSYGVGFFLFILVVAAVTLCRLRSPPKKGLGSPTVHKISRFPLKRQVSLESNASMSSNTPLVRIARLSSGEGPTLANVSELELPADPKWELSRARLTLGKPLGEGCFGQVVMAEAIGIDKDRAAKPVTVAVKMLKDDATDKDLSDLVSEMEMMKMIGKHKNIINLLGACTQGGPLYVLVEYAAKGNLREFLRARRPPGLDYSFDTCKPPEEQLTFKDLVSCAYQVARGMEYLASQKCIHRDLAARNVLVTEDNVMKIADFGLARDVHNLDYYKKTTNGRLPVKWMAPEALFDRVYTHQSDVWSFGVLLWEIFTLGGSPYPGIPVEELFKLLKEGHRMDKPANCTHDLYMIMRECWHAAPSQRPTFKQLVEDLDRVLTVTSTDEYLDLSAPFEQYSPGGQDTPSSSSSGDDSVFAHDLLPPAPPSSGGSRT

[3] = target: Fibroblast growth factor receptor 2 (Homo sapiens, UniProt P21802); experiment: Inhibition of His-tagged cytoplasmic recombinant human FGFR2 (403 to 822 residues) expressed in baculovirus expression system using Tyr 4 peptide as substrate incubated for 1 hr by FRET-based Z'-Lyte assay
Sequence of Fibroblast growth factor receptor 2 (P21802 whole entry, the tested form may be a part): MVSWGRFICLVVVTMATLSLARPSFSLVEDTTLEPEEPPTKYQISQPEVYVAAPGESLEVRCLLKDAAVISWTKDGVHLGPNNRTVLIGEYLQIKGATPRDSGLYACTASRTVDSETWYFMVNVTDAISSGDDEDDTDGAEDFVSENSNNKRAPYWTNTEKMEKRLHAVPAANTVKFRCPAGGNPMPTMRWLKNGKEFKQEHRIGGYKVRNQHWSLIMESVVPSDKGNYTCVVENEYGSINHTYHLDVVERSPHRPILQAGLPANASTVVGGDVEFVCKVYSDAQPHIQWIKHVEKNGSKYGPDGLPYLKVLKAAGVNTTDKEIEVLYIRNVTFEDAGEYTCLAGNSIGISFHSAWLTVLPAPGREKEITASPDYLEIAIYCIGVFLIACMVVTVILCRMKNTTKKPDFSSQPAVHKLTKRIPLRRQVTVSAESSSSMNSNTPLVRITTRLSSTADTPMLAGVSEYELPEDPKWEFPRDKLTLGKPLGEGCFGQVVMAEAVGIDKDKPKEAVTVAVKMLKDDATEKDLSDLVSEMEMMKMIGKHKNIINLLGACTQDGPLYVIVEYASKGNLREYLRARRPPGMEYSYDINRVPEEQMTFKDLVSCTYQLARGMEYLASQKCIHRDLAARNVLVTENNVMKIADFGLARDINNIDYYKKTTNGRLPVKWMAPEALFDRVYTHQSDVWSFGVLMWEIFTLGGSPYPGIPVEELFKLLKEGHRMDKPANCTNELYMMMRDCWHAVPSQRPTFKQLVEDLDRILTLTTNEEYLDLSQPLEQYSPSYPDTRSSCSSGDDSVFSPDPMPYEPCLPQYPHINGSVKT

MDA-MB-231 = experiment: Antiproliferative activity against human MDA-MB-231 cells expressing low levels of FGFR4 after 72 hrs by CCK8 assay; conditions: MDA-MB-231, 72 h
MDA-MB-453 [4] = experiment: Antiproliferative activity against human MDA-MB-453 cells harboring FGFR4 Y367C mutant after 72 hrs by CCK8 assay; conditions: MDA-MB-453, 72 h
MCF7 = experiment: Antiproliferative activity against human MCF7 cells expressing low levels of FGFR4 after 72 hrs by CCK8 assay; conditions: MCF7, 72 h
[5] = target: T1, Fibroblast growth factor receptor 4 (Homo sapiens, UniProt P22455); experiment: Inhibition of His-tagged cytoplasmic recombinant human FGFR4 ([…] residues) expressed in baculovirus expression system using Tyr 4 peptide as substrate incubated for 1 hr by FRET-based Z'-Lyte assay
Target sequence in this assay (P22455 whole entry): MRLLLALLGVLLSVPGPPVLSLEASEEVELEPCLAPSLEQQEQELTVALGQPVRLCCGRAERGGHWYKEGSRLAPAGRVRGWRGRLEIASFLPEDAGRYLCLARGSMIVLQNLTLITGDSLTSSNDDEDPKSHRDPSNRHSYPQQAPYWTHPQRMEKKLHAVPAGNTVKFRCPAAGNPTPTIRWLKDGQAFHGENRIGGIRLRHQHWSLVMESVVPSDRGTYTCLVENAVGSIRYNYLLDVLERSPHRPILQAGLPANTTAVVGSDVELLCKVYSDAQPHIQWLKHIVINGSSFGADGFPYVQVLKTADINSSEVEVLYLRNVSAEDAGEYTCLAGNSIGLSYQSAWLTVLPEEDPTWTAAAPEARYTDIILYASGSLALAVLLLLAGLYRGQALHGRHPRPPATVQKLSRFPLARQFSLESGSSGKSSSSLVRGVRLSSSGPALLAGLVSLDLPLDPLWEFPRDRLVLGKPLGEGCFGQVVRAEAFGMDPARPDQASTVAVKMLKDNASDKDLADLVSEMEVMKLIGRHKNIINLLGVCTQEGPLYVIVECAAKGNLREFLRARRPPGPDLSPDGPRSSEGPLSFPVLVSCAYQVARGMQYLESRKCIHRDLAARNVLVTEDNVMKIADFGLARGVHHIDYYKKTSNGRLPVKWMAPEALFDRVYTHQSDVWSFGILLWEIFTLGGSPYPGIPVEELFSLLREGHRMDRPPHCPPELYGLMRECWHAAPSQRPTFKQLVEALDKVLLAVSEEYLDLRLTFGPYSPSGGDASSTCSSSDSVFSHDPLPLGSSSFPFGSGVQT

MDA-MB-453 [6] = experiment: Effect on total FRS2 levels in human MDA-MB-453 cells at 3 to 300 nM after 4 hrs by Western blot method; type: ADME, cell-based; conditions: mda-mb-453, 4 h, 0.3 µM
Method in brief: (§1)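 MDA-MB-453 cells (FGFR4 Y367C) were treated with or without compound for 4 h at the indicated concentrations. Cells were then harvested, and total and phosphorylated FGFR4, FRS2, ERK1/2 and Akt were read by Western blot.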

[7] = target: T1, Fibroblast growth factor receptor 4; conditions: 1 uM
Target sequence in this assay (P22455 22-802 limits assumed): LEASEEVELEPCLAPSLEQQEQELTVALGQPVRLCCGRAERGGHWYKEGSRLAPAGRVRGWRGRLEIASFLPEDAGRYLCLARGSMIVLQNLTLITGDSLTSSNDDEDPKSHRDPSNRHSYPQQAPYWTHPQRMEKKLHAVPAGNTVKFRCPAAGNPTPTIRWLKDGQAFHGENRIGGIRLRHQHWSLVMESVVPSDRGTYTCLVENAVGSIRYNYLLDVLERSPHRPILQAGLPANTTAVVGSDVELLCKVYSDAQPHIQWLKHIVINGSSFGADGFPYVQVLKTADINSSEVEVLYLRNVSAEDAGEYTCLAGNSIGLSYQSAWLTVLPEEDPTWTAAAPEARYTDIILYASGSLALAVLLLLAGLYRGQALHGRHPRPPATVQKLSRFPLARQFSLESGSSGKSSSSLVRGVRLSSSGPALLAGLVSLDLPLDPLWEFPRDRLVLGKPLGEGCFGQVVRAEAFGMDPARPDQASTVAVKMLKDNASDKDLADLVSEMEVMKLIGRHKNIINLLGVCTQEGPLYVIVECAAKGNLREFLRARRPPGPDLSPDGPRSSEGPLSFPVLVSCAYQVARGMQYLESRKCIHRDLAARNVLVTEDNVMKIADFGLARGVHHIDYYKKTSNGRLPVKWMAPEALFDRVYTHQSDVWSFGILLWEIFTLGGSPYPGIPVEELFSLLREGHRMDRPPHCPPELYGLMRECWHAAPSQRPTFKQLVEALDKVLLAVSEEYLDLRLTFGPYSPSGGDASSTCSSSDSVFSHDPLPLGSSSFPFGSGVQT

MDA-MB-453 [8] = experiment: Effect on total AKT levels in human MDA-MB-453 cells at 3 to 300 nM after 4 hrs by Western blot method; type: ADME, cell-based; conditions: mda-mb-453, 4 h, 0.3 µM; method in brief: as §1
[9] = target: T1, Fibroblast growth factor receptor 4; experiment: Binding affinity to ATP binding site of human FGFR4 after 1 hr by qPCR method
Method in brief: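 The Kd for FGFR4 was measured in an active-site-dependent competition binding assay against the ATP-binding site.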
Target sequence in this assay (P22455 whole entry): as the sequence (P22455 whole entry) above

[10] = target: SRSF protein kinase 3 (Homo sapiens) (UniProt Q9UPE1); experiment: Inhibition of human SRSF protein kinase 3 at 1 uM after 1 hr by KINOMEscan assay relative to control
Sequence of SRSF protein kinase 3 (Homo sapiens) (Q9UPE1 whole entry): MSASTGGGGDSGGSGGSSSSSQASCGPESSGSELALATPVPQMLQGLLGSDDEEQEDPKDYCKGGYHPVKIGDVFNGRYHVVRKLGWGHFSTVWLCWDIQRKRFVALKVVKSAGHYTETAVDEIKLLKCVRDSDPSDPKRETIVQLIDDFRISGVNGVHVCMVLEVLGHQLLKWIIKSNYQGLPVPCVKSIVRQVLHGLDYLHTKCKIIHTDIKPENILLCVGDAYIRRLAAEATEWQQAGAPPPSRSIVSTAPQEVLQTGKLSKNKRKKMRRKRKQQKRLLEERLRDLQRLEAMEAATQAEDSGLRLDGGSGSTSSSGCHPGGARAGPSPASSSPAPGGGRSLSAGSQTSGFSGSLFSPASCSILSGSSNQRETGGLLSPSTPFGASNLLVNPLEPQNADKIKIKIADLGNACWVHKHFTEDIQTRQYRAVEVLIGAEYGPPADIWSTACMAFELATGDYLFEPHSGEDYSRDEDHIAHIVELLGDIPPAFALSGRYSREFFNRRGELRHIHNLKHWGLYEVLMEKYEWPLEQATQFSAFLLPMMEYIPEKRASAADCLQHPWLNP
Method in brief: (§2)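 Kinome-wide competition binding screen across 468 kinases, with compound at 1.0 µM.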

MDA-MB-453 [11] = experiment: Induction of apoptosis in human MDA-MB-453 cells after 48 hrs by annexin V/[…] staining-based flow cytometric method; type: functional, cell-based
[12] = target: G protein-coupled receptor kinase 4 (Homo sapiens) (UniProt P32298); experiment: Inhibition of human GRK4 at 1 uM after 1 hr by KINOMEscan assay relative to control; method in brief: as §2
MDA-MB-453 [13] = experiment: Effect on total ERK1/2 levels in human MDA-MB-453 cells at 3 to 300 nM after 4 hrs by Western blot method; type: ADME, cell-based; conditions: mda-mb-453, 4 h, 0.3 µM; method in brief: as §1
[14] = target: Calcium/calmodulin-dependent protein kinase type 1D (Homo sapiens) (UniProt Q8IU85); experiment: Inhibition of human CAMK1D at 1 uM after 1 hr by KINOMEscan assay relative to control; method in brief: as §2
Sequence of Calcium/calmodulin-dependent protein kinase type 1D (Homo sapiens) (Q8IU85 whole entry, looked up): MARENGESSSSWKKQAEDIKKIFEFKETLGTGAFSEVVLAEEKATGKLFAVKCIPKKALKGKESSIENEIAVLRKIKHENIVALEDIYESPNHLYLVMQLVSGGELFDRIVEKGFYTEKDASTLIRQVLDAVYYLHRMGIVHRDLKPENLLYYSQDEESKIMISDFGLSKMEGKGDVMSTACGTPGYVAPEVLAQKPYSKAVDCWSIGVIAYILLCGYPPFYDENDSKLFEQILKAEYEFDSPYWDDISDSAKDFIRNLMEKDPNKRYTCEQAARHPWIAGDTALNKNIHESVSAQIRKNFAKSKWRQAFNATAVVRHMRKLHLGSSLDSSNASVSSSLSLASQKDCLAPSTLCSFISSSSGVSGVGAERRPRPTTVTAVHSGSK

Sequence of Fibroblast growth factor receptor 1 (P11362 whole entry, the tested form may be a part): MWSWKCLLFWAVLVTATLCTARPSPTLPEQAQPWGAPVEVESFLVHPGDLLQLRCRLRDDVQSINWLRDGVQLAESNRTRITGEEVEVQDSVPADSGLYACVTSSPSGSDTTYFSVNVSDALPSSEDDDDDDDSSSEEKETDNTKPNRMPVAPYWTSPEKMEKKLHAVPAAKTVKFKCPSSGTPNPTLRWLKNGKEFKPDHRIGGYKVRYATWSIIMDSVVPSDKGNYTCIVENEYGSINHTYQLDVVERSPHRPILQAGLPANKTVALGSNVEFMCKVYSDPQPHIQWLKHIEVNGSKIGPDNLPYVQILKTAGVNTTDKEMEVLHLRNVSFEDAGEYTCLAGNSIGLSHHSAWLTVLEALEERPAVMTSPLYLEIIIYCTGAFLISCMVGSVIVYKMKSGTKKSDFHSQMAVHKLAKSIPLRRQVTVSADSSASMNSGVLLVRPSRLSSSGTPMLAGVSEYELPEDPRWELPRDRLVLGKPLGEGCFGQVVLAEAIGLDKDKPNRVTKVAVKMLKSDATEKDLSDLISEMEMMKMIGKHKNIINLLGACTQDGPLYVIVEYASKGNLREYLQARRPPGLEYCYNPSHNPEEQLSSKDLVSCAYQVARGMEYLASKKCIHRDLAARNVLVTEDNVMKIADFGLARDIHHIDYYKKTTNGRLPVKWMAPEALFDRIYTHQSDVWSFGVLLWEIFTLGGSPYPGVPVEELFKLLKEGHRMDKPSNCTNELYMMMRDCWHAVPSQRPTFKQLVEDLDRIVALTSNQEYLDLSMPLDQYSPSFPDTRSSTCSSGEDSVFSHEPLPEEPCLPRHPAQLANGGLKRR

IC50 [1] | IC50 [2] | IC50 [3] | SMILES | other results
> 10 µM | > 10 µM | > 10 µM | C=CC(=O)Nc1cccc(Cl)c1Nc1ncc(OCc2ccccc2Cl)cn1 | –
0.24 µM | 0.244 µM | – | C=CC(=O)Nc1cccc(C)c1Nc1ncc2cc(-c3c(Cl)c(OC)cc(OC)c3Cl)ccc2n1 | IC50 (MDA-MB-231): 3.76 µM; IC50 (MDA-MB-453 [4]): 0.32 µM; IC50 (MCF7): 2.34 µM
> 10 µM | > 10 µM | > 10 µM | C=CC(=O)Nc1cccc(Cl)c1Nc1ncc(OCc2c(Cl)cccc2Cl)cn1 | –
– | > 10 µM | > 10 µM | C=CC(=O)Nc1cccc(Cl)c1Nc1ncc(OCc2cc(OC)ccc2Cl)cn1 | –
– | > 10 µM | > 10 µM | C=CC(=O)Nc1cccc(Cl)c1Nc1ncc(OCc2cc(OC)cc(OC)c2)cn1 | –
– | > 10 µM | > 10 µM | CCC(=O)Nc1cccc(Cl)c1Nc1ncc(OCc2c(Cl)c(OC)cc(OC)c2Cl)cn1 | IC50 [5]: > 10 µM
– | > 10 µM | > 10 µM | C=CC(=O)Nc1cccc(C)c1Nc1ncc(NCc2c(Cl)c(OC)cc(OC)c2Cl)cn1 | –
– | 4.3 µM | 0.397 µM | C=CC(=O)Nc1cccc(F)c1Nc1ncc(OCc2c(Cl)c(OC)cc(OC)c2Cl)cn1 | –
– | – | – | C=CC(=O)Nc1cccc(C)c1Nc1ncc(OCc2c(Cl)c(OC)cc(OC)c2Cl)cn1 | IC50 (MDA-MB-231): > 10 µM; IC50 (MDA-MB-453 [4]): 0.22 µM; IC50 (MCF7): > 10 µM
> 10 µM | > 10 µM | > 10 µM | C=CC(=O)Nc1cccc(Cl)c1Nc1ncc(OCc2cccc(OC)c2)cn1 | –
– | > 10 µM | > 10 µM | C=CC(=O)Nc1ccc(C)cc1Nc1ncc(OCc2c(Cl)c(OC)cc(OC)c2Cl)cn1 | –
– | > 10 µM | > 10 µM | C=CC(=O)Nc1cccc(CC)c1Nc1ncc(OCc2c(Cl)c(OC)cc(OC)c2Cl)cn1 | –
– | > 10 µM | > 10 µM | C=CC(=O)Nc1c(C)cccc1Nc1ncc(OCc2c(Cl)c(OC)cc(OC)c2Cl)cn1 | IC50 [5]: > 10 µM
> 10 µM | > 10 µM | > 10 µM | C=CC(=O)Nc1cccc(OC(C)C)c1Nc1ncc(OCc2c(Cl)c(OC)cc(OC)c2Cl)cn1 | –
– | > 10 µM | > 10 µM | C=CC(=O)Nc1cc(Cl)cc(Cl)c1Nc1ncc(OCc2c(Cl)c(OC)cc(OC)c2Cl)cn1 | IC50 (MDA-MB-231): > 10 µM; IC50 (MDA-MB-453 [4]): 0.87 µM; IC50 (MCF7): > 10 µM
– | > 10 µM | > 10 µM | C=CC(=O)Nc1cc(C)ccc1Nc1ncc(OCc2c(Cl)c(OC)cc(OC)c2Cl)cn1 | –
– | > 10 µM | > 10 µM | C=CC(=O)Nc1cccc(Cl)c1Nc1ncc(OCc2cccc(OC)c2Cl)cn1 | –
– | 1.2 µM | 0.312 µM | C=CC(=O)Nc1ccccc1Nc1ncc(OCc2c(Cl)c(OC)cc(OC)c2Cl)cn1 | –
– | > 10 µM | > 10 µM | C=CC(=O)Nc1cccc(Cl)c1Nc1ncc(OCc2c(Cl)c(OC)cc(OC)c2Cl)cn1 | IC50 (MDA-MB-231): > 10 µM; IC50 (MDA-MB-453 [4]): 0.65 µM; IC50 (MCF7): > 10 µM
– | > 10 µM | > 10 µM | C=CC(=O)Nc1cccc(Cl)c1Nc1ncc(OCc2c(Cl)ccc(OC)c2Cl)cn1 | –
> 10 µM | > 10 µM | > 10 µM | C=CC(=O)Nc1cccc(OCC)c1Nc1ncc(OCc2c(Cl)c(OC)cc(OC)c2Cl)cn1 | –
> 10 µM | > 10 µM | > 10 µM | C=CC(=O)Nc1cc(F)cc(Cl)c1Nc1ncc(OCc2c(Cl)c(OC)cc(OC)c2Cl)cn1 | Activity (MDA-MB-453 [6]): Non-Toxic; inhibition [7]: 99.5%; IC50 [5]: 0.0026 µM; IC50 (MDA-MB-231): > 10 µM; IC50 (MDA-MB-453 [4]): 0.38 µM; Activity (MDA-MB-453 [8]): Non-Toxic; Kd [9]: 0.0033 µM; inhibition [10]: 88%; IC50 (MCF7): > 10 µM; Activity (MDA-MB-453 [11]): Dose-dependent effect; inhibition [12]: 92.8%; Activity (MDA-MB-453 [13]): Non-Toxic; inhibition [14]: 94.7%
– | > 10 µM | > 10 µM | C=CC(=O)Nc1cccc(Cl)c1Nc1ncc(OCc2cc(OC)cc(OC)c2Cl)cn1 | –
> 10 µM | > 10 µM | > 10 µM | C=CC(=O)Nc1cccc(C(F)(F)F)c1Nc1ncc(OCc2c(Cl)c(OC)cc(OC)c2Cl)cn1 | –
> 10 µM | > 10 µM | > 10 µM | C=CC(=O)Nc1cc(C(F)(F)F)cc(Cl)c1Nc1ncc(OCc2c(Cl)c(OC)cc(OC)c2Cl)cn1 | –
– | > 10 µM | > 10 µM | C=CC(=O)Nc1cccc(Cl)c1Nc1ncc(OC(C)c2c(Cl)c(OC)cc(OC)c2Cl)cn1 (stereo not given) | –
– | > 10 µM | > 10 µM | C=CC(=O)Nc1cccc(OC)c1Nc1ncc(OCc2c(Cl)c(OC)cc(OC)c2Cl)cn1 | IC50 (MDA-MB-231): 2.14 µM; IC50 (MDA-MB-453 [4]): 0.21 µM; IC50 (MCF7): 1.18 µM

Source: ChEMBL document CHEMBL3997853, “2-Aminopyrimidine Derivatives as New Selective Fibroblast Growth Factor Receptor 4 (FGFR4) Inhibitors” (ACS Med Chem Lett, 2017)
